# The source made the active and inactive calls. The rule behind the calls is not given here.
# How the values were obtained:
# [1] = molecular target: cAMP-dependent protein kinase catalytic subunit alpha (Homo sapiens) (UniProt P17612); experiment: Inhibition of full length human PKAcalpha assessed as remaining activity at 1 uM using LRRASLG as substrate incubated for 40 mins by scintillation counting method relative to control
# Summary of the method: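 Run as an outsourced KinaseProfiler service, with human PKA and Akt1, Akt2 and Akt3 in the same panel. Each compound was tested at a single 1 µM concentration, and the result is reported as kinase activity remaining, as a percentage of control.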
# [2] = tested on: RAC-beta serine/threonine-protein kinase (Homo sapiens), P31751 [S474D]; experiment: Inhibition of full length human Akt2 S474D mutant assessed as remaining activity at 1 uM using GRPRTSSFAEGKK as substrate incubated for 40 mins by scintillation counting method relative to control
# Summary of the method: (§1)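 Eurofins KinaseProfiler kinase assay on human Akt1, Akt2 and Akt3. Compounds were tested at 1 µM. Residual kinase activity is reported as % of control.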
# [3] = tested on: RAC-gamma serine/threonine-protein kinase (Homo sapiens), Q9Y243 [S472D]; experiment: Inhibition of full length human Akt3 S472D mutant assessed as remaining activity at 1 uM using GRPRTSSFAEGKK as substrate incubated for 40 mins by scintillation counting method relative to control; summary of the method: as §1
# [4] = Inhibition of full length human Akt1 […] mutant using GRPRTSSFAEGKK as substrate incubated for 40 mins by scintillation counting method
# Summary of the method: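 Eurofins KinaseProfiler enzymatic assay on human Akt isoforms. IC50 values are the mean of at least three independent replicates ± standard deviation.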
# [5] = tested on: Huh-7; experiment: Cytotoxicity against human Huh-7 cells assessed as reduction in cell viability by MTT assay; type: functional, cell-based
# Summary of the method: (§2)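 Hepatoma cells were grown in DMEM with 10% FBS and streptomycin, then treated with compounds. Viability was read by MTT.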
# [6] = tested on: SMMC-7721; experiment: Cytotoxicity against human SMMC-7721 cells assessed as reduction in cell viability by MTT assay; type: functional, cell-based; summary of the method: as §2
# [7] = tested on: Huh-7; experiment: Induction of apoptosis in human Huh-7 cells assessed as viable cells at 0.1 uM by Annexin V/propidium iodide staining based flow cytometric analysis (reference value: 94.83%); type: functional; details: read-out: Activity
# [8] = tested on: Huh-7; experiment: Induction of apoptosis in human Huh-7 cells assessed as viable cells at 0.2 uM by Annexin V/propidium iodide staining based flow cytometric analysis (reference value: 94.83%); type: functional; details: read-out: Activity
# [9] = tested on: Huh-7; experiment: Induction of apoptosis in human Huh-7 cells assessed as late apoptotic cells at 0.1 uM by Annexin V/propidium iodide staining based flow cytometric analysis (reference value: 3.15%); type: functional
# [10] = tested on: Huh-7; experiment: Induction of apoptosis in human Huh-7 cells assessed as necrotic cells at 0.1 uM by Annexin V/propidium iodide staining based flow cytometric analysis (reference value: 0.59%); type: functional
# [11] = tested on: Huh-7; experiment: Induction of apoptosis in human Huh-7 cells assessed as necrotic cells at 0.2 uM by Annexin V/propidium iodide staining based flow cytometric analysis (reference value: 0.59%); type: functional
# [12] = tested on: Huh-7; experiment: Induction of apoptosis in human Huh-7 cells by Annexin V/propidium iodide staining based flow cytometric analysis; type: functional, cell-based; details: dose 0.1-0.2 µM
# [13] = tested on: Huh-7; experiment: Induction of autophagy in human Huh-7 cells harboring GFP-LC3 assessed as increase in number of the autophagosome puncta at 0.2 uM after 6 hrs; type: functional, cell-based
# Summary of the method: (§3)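 GFP-LC3-transfected cells were exposed to saline or compound for 6 h, then fixed with paraformaldehyde. Autophagosome puncta were scored by fluorescence of accumulated GFP-LC3.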
# [14] = tested on: Hep 3B2; experiment: Induction of autophagy in human Hep3B cells harboring GFP-LC3 assessed as increase in number of the autophagosome puncta at 0.2 uM after 6 hrs; type: functional, cell-based; summary of the method: as §3
# [15] = molecular target: Glycogen synthase kinase-3 beta (Homo sapiens) (UniProt P49841); experiment: Inhibition of GSK3beta phosphorylation at […] residue in human Huh-7 cells at 0.1 to 0.2 uM by Western blot analysis; type: cell-based; details: dose 0.1-0.2 µM
# Summary of the method: (§4)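 Huh-7 cells were treated with or without compound. Total protein extracts were separated by SDS-PAGE and transferred to PVDF. Membranes were probed with primary antibodies, then HRP-conjugated secondary antibody (1:10,000), and detected by enhanced chemiluminescence.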
# [16] = Effect on total AKT protein level in human Huh-7 cells at 0.1 to 0.2 uM by Western blot analysis; type: ADME, cell-based; details: huh-7, 0.2 µM, dose 0.1-0.2 µM; summary of the method: as §4
# [17] = tested on: Huh-7; experiment: Induction of apoptosis in human Huh-7 cells assessed as reduction in Bcl-2 expression at 0.1 to 0.2 uM Western blot analysis; type: functional, cell-based; details: dose 0.1-0.2 µM; summary of the method: as §4
# [18] = tested on: Huh-7; experiment: Induction of autophagy in human Huh-7 cells harboring mCherry-GFP-LC assessed as increase in autophagosome puncta formation at 0.2 uM by fluorescence assay; type: functional, cell-based
# [19] = tested on: Huh-7; experiment: Induction of apoptosis in human Huh-7 cells assessed as upregulation of cleaved caspase-3 protein expression at 0.1 to 0.2 uM by Western blot analysis; type: functional, cell-based; details: dose 0.1-0.2 µM; summary of the method: as §4
# [20] = tested on: Huh-7; experiment: Induction of autophagy in human Huh-7 cells assessed as reduction in cathepsin B activity at 0.2 uM in presence of Baf-A1; type: functional, cell-based
# [21] = tested on: Huh-7; experiment: Induction of autophagosome in human Huh-7 harboring GFP-LC3 cells at 0.2 uM in presence of Baf-A1 by fluorescence microscopic analysis; type: functional, cell-based
# [22] = tested on: Huh-7; experiment: Antitumour activity against human Huh-7 cells xenografted in nude mouse assessed as reduction in tumour volume at […], ip up to 15 days; type: functional, organism-based; details: time day <=15
# Summary of the method: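 Nude mice bearing subcutaneous Huh-7 xenografts received 25 or 50 mg/Kg compound intraperitoneally. Tumor volume was followed from day 1 to day 15, with excised tumors weighed at the end. Body weight was also monitored.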
# [23] = tested on: Huh-7; experiment: Antitumour activity against human Huh-7 cells xenografted in nude mouse assessed as increase in apoptotic cells at […], ip up to 15 days by TUNEL assay; type: functional, organism-based; details: time day <=15
# Summary of the method: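 Tumor sections came from Huh-7 xenografted nude mice given 25 or 50 mg/Kg intraperitoneally over 15 days. Apoptotic cells were detected by TUNEL staining.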
# [24] = Effect on total AKT level in human Huh-7 cells xenografted in nude mouse at 20 to 50 mg/kg, ip up to 15 days by immunohistochemical analysis; type: ADME, organism-based; details: in vivo, 360 h, dose 20-50 mg/kg, time <=15 day
# Summary of the method: (§5)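 Tumors came from Huh-7 xenografted nude mice dosed intraperitoneally at 25 or 50 mg/Kg for 15 days. For IHC, sections underwent microwave antigen retrieval (EDTA pH 8.0 or citrate pH 6.0), then primary antibody at 37 °C for 30-40 min. HRP polymer/secondary was applied for 30 min, with DAB development and control IgG.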
# [25] = tested on: Huh-7; experiment: Antitumour activity against human Huh-7 cells xenografted in nude mouse assessed as decrease in p62/SQSTMI at 20 to 50 mg/kg, ip up to 15 days by immunohistochemical analysis; type: functional, organism-based; details: dose 20-50 mg/kg, time day <=15; summary of the method: as §5
# Chain of RAC-gamma serine/threonine-protein kinase (Homo sapiens), Q9Y243 [S472D] (Q9Y243 whole entry S472D): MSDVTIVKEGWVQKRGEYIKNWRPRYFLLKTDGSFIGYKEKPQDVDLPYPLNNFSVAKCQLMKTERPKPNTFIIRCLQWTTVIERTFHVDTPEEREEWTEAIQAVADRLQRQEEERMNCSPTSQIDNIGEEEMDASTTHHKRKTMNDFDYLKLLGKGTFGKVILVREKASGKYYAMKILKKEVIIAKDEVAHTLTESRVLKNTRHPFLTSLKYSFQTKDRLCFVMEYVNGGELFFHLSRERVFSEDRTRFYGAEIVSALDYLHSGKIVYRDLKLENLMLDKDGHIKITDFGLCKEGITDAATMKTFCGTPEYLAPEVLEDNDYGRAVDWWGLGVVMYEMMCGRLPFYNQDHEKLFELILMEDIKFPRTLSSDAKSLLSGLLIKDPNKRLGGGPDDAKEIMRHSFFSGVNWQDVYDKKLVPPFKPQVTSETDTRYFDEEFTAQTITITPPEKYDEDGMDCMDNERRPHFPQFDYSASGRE
# Chain of Glycogen synthase kinase-3 beta (Homo sapiens) (P49841 whole entry, looked up): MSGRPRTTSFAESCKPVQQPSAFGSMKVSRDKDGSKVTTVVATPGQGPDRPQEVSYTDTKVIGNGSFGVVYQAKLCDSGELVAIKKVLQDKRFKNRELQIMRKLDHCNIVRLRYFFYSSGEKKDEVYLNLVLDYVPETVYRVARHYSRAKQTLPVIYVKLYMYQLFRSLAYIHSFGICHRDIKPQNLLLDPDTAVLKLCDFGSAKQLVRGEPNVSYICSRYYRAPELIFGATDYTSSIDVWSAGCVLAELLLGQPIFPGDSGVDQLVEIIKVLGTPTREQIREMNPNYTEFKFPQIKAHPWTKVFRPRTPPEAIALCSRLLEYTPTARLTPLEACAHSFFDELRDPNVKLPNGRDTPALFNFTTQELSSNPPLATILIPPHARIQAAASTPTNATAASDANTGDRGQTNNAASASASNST
# Chain of RAC-beta serine/threonine-protein kinase (Homo sapiens), P31751 [S474D] (P31751 whole entry S474D): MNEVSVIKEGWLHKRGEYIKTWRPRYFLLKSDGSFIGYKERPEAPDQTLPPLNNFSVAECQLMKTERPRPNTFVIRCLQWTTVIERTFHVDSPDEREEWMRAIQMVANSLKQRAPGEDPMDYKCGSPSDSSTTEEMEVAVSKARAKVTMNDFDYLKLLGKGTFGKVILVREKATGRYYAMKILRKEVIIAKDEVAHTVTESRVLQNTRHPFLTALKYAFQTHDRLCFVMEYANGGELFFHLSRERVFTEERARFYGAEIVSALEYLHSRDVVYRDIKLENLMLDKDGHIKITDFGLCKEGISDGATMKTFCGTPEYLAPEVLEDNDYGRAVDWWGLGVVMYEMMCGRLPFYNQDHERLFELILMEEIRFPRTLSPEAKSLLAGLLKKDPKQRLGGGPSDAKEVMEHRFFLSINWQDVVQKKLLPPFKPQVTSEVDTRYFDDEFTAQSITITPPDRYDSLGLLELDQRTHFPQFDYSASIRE
compound,measurement,setting,value
O=C(C(CNC1CCCC1)c1ccc(Cl)cc1)N1CCN(c2ncnc3sc4c(c23)CCC4)CC1 (stereo not given),Activity,[1],35%
same,Activity,[2],63%
same,Activity,[3],22%
same,IC50,[4],34 nM
same,IC50,[5],76 nM
same,IC50,[6],386 nM
same,viability at 0.1 µM,[7],84.2%
same,viability at 0.2 µM,[8],80.8%
same,Activity,[9],7.92%
same,Activity,[10],2.69%
same,Activity,[11],2.99%
same,Activity,[12],Dose-dependent effect
same,Activity,[13],Active
same,Activity,[14],Active
same,inhibition,[15],Active
same,Activity,[16],Non-Toxic
same,Activity,[17],Active
same,Activity,[18],Active
same,Activity,[19],Active
same,Activity,[20],Active
same,Activity,[21],Active
same,Activity,[22],Active
same,Activity,[23],Active
same,Activity,[24],Non-Toxic
same,Activity,[25],Active

# From ChEMBL document CHEMBL4680191, “Discovery of novel akt1 inhibitor induces autophagy associated death in hepatocellular carcinoma cells” (Eur J Med Chem, 2020)
